Compound activity deposited in PubChem by several laboratories.
EBI2 antag: EBI2 (human) antagonism | P32249 | EBI2 beta-arrestin recruitment, luminescence, 7a,25-OHC stimulated | inhibition, % at 5 µM | 360,000 compounds, 0.81% hits; in the data active = inhibition above about 38%;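 also: enzyme fragment complementation signal reports receptor beta-arrestin coupling in cells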
Target sequence (P32249 whole entry, looked up, the tested form may be a part): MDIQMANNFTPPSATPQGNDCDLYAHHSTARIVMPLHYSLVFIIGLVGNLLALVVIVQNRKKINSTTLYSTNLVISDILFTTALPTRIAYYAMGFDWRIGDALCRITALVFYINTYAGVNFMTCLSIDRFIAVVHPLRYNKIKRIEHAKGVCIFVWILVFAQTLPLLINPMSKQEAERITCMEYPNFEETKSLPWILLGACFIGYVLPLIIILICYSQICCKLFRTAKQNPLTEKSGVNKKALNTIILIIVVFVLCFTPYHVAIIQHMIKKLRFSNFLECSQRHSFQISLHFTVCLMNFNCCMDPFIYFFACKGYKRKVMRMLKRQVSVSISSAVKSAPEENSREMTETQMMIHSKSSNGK
GAA850 FXN act: frataxin GAA850 promoter activation | 360,000 compounds, 0.56% hits | HEK293 lucGAA850 FXN promoter luciferase reporter, 24 h; percent of 10 µM SAHA response | activation, % at 6 µM;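 active = activation above the average of all compounds screened plus 3 SD, cutoff fixed separately per campaign, cut at about 7.5% in these data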
CCR6 antag: blocks CCL20-driven beta-arrestin recruitment at human CCR6; CHO-K1 CCR6 PathHunter beta-arrestin, luminescence, CCL20-stimulated; inhibition, % at 20 µM; 340,000 compounds, 0.49% hits;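 active = compounds whose inhibition of the agonist-driven luminescence signal at 20 µM reaches about 50%, limit read from the data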;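 also: cells stimulated with CCL20 at 14 nM final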
CXCR6 block: CXCR6 (human) receptor inhibition | O00574 | CHO-K1 PathHunter CXCR6 beta-arrestin, luminescence | inhibition, % at 20 µM | 360,000 compounds, 0.36% hits; in the data active = inhibition above about 34%, passing the limit was not always enough;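 also: antagonist mode with CXCL16 agonist at 10 nM final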
APJ antag: blocks the human apelin receptor APJ; P35414; CHO-K1 APJ beta-arrestin complementation, luminescence; inhibition, % at 20 µM; 330,000 compounds, 0.32% hits;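 active = inhibition above about 40% at 20 µM, limit read from the data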;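 also: cells challenged with 10 nM apelin-13 agonist together with compound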
Target sequence (P35414 whole entry, looked up): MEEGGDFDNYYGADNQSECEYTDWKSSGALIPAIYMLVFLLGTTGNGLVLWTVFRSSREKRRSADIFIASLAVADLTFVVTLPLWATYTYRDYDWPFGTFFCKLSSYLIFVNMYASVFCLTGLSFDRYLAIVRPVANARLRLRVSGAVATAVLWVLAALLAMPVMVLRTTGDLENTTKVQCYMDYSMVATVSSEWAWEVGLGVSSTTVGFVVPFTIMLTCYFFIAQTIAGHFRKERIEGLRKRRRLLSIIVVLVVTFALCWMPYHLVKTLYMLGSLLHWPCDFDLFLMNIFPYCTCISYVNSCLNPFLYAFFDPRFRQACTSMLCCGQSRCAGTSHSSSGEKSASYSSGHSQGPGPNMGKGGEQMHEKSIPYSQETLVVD
APJ ag: agonists of human APJ apelin receptor; 330,000 compounds, 0.11% hits; activation, % at 20 µM; CHO-K1 APJ PathHunter beta-arrestin, luminescence; 0% DMSO wells, 100% apelin;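 active = activation more than six SD over the plate average, tested at 20 µM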
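Test system: CHO-K1 APJ beta-arrestin complementation cell line | Compound: Single test compound dose, 20 µM final, 1% DMSO | Incubation: Compound 90 min 25 °C, reagent 1 h | Measured by: beta-gal luminescence | Read-out basis: APJ–arrestin association signal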
EBI2 antag conf: confirmation of human EBI2 receptor antagonists. EBI2 beta-arrestin luminescence, 7a,25-OHC antagonism. shares compounds with EBI2 antag. 2,400 compounds, 29% hits. AID 651997. inhibition, % at 5 µM;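 active = inhibition of at least 50%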
EBI2 ag: EBI2 agonism counter-screen | shares compounds with EBI2 antag | EBI2-expressing cells, agonist mode, luminescence, 60 min; 0% vehicle, 100% 7α,25-dihydroxycholesterol control | activation, % at 5 µM | 2,400 tested, under 10 active | AID 652000;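 active = activation of at least 50%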
bGal cs: inhibits E. coli beta-galactosidase, counter-screen for EBI2 antagonists. inhibition, % at 5 µM. shares compounds with EBI2 antag. 2,400 compounds, 1% hits. purified beta-galactosidase, luminescent Galacton Star, 15 min;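 active = replicate-average signal at least 3 plate SD below neutral wells, shown as high inhibition, flagging enzyme-inhibiting false positives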;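 also: higher means stronger loss of beta-gal luminescence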
Each line names hits and unclear results; the compound was inactive in the other large screens (follow-up assays come after a bar, where shown). Rows were chosen to be rich in hits. Some 2% of all compounds tested hit in one or more screens of this group.

CCOC(=O)N1CCN(C(=O)COc2cc(C)c(Cl)c(C)c2)CC1	EBI2 antag 82.7 | EBI2 antag conf 62.9 | EBI2 ag inactive | bGal cs inactive
O=C(/C=C/c1ccc(Cl)cc1)NCc1cccs1	EBI2 antag 53 | EBI2 antag conf 53 | EBI2 ag inactive | bGal cs inactive
O=C(/C=C/c1ccc(Cl)cc1)NCCSc1ccccc1	EBI2 antag 60 | EBI2 antag conf inactive | EBI2 ag inactive | bGal cs inactive
CC(C)C(=O)N1CCC2(CC1)Oc1ccc(F)cc1C(=O)C21CC(c2cccnc2)=NO1 (centres undefined)	none (no result: EBI2 antag, GAA850 FXN act, CCR6 antag, CXCR6 block)
C=Cc1ccc(C2=CC(=O)C[C@H](c3ccc(OC)cc3)C2)cc1	EBI2 antag 77.1 | EBI2 antag conf 53.9 | EBI2 ag inactive | bGal cs inactive
O=C(CSc1ccc(Cl)cc1)N1CCN(c2ccc([N+](=O)[O-])cc2Cl)CC1	EBI2 antag 84 | EBI2 antag conf inactive | EBI2 ag inactive | bGal cs inactive
COc1ccc(-c2csc(C(NC(C)=O)c3cccc(F)c3)n2)cc1 (centres undefined)	none (no result: CCR6 antag, APJ antag, APJ ag)
COc1ccc(NC(=O)c2csc3c2CCCCC3)c(OC)c1	none
CCOc1cc(N2CCOCC2)c(OCC)cc1NC(=O)CN1C(=O)NC(C)(c2ccc(OC)cc2)C1=O (centres undefined)	none (no result: APJ antag, APJ ag)
CS(=O)(=O)N(CC(=O)N1CCC(C(N)=O)CC1)Cc1ccc(Cl)c(Cl)c1	none
CC(C)CC1C(=O)N(Cc2cn(CCC3OCCO3)nn2)CCS(=O)(=O)N1Cc1ccc(-c2cccc(N(C)C)c2)cc1 (centres undefined)	none (no result: CCR6 antag, APJ antag, APJ ag)
CC(C)(C)C1CCC(=O)N(CCOc2ccccc2)CC1 (centres undefined)	EBI2 antag 52 | EBI2 antag conf inactive | EBI2 ag inactive | bGal cs inactive
CCCCCCCC(=O)Nc1cc(C(=O)NCCC)ccc1N1CCC2(CC1)CC(c1ccccc1)=NO2	none
CC(C)(C)c1ccc(C(=O)NCc2ccc(Cl)cc2)cc1	EBI2 antag 53.4 | EBI2 antag conf inactive | EBI2 ag inactive | bGal cs inactive
NC(=O)CC1C(=O)N(c2ccccc2)C(=S)N1NC(=O)c1ccc(Br)cc1 (centres undefined)	none
Cc1ccc(S(=O)(=O)N2CCCN(Cc3nc4ccccc4c(=O)[nH]3)CC2)cc1	none
N#Cc1ccc(C23CC4(C2)[C@H](CN(Cc2cccnc2)[C@@H]4c2ccccc2)C3c2ccccc2)cc1 (some centres undefined)	EBI2 antag 72 | EBI2 antag conf inactive | EBI2 ag inactive | bGal cs inactive
CCOC(=O)CN(C(=O)CSc1nnc(CNc2ccc(F)cc2)o1)c1ccccc1	EBI2 antag 42.9 | EBI2 antag conf inactive | EBI2 ag inactive | bGal cs inactive
C[C@H](CO)N1C[C@H](C)[C@H](CN(C)Cc2cccc(O)c2)OCc2ccccc2-c2c(n(C)c3ccccc23)C1=O	none (no result: CCR6 antag, APJ antag, APJ ag)
CNC(=O)CSCc1cnn(-c2ccccc2)c1-n1cccc1	none
CC(C)(C)OC(=O)N1CCN(c2ccc(CNC(=O)c3ccc(Cl)cc3)cc2)CC1	EBI2 antag 59.4 | EBI2 antag conf inactive | EBI2 ag inactive | bGal cs inactive
COc1ccc(/C=N/N2C(=O)CSC2=S)cc1	none
COc1ccc([C@H]2CC(=O)C=C(c3ccc(OC)c(F)c3)C2)cc1	EBI2 antag 51.1 | EBI2 antag conf inactive | EBI2 ag inactive | bGal cs inactive
OC[C@@H]1CN(Cc2ccc(Cl)cc2)C[C@H](n2cnc3c(NC4CC4)ncnc32)O1	EBI2 antag 82.5 (no result: CCR6 antag, APJ antag, APJ ag) | EBI2 antag conf 82.2 | EBI2 ag inactive | bGal cs inactive
Cc1[nH]c2c(Cl)cccc2c(=O)c1CN1CCCCCC1	none
CC1(C(=O)NS(=O)(=O)c2cccc(Cl)c2)CCN1C(=O)c1ccccc1CCc1ccccc1 (centres undefined)	none (no result: CCR6 antag, APJ antag, APJ ag)
O=C(CCc1ccccc1)Nc1ccc2ccccc2n1	EBI2 antag 72 | EBI2 antag conf inactive | EBI2 ag inactive | bGal cs inactive
Cc1ccc(-c2nc3c(Cl)cc(C(F)(F)F)cn3c2Cc2cccc(F)c2)cc1	none (no result: GAA850 FXN act, CCR6 antag, APJ antag, APJ ag)
Cc1n[nH]c(=S)n1/N=C/c1cccc(OCc2ccccc2)c1	none
Cn1c(N)c(-c2ccccc2)c2ccc([N+](=O)[O-])cc2c1=O	none
COc1ccc([C@H]2CC(=O)C=C(c3ccc4ccccc4c3)C2)cc1OC	EBI2 antag 61.9 | EBI2 antag conf 50.9 | EBI2 ag inactive | bGal cs inactive
CCN(CC(=O)NCc1ccc(Cl)cc1)C(=O)/C=C/c1ccc(C#N)cc1	EBI2 antag 51.1 | EBI2 antag conf inactive | EBI2 ag inactive | bGal cs inactive
CC1(C)CC(=O)C2=C(C1)OC1=C(C(=O)CC(C)(C)C1)C2c1ccc(O)c([N+](=O)[O-])c1	none
O=C(COc1cccnc1[N+](=O)[O-])Nc1ccccc1Sc1ccccc1	EBI2 antag 48 | EBI2 antag conf inactive | EBI2 ag inactive | bGal cs inactive
CC(C)(C)CC(C)(C)NC(=O)CSCC(=O)Nc1ccc2ccccc2c1	EBI2 antag 71 | EBI2 antag conf inactive | EBI2 ag inactive | bGal cs inactive
CN(C)c1ccnc2sc3c(SCc4ccc(Cl)cc4)ncnc3c12	EBI2 antag 54 | EBI2 antag conf inactive | EBI2 ag inactive | bGal cs inactive
O=C(CSc1ccc(Cl)cc1)N1CCN(c2c(Cl)cccc2[N+](=O)[O-])CC1	EBI2 antag 94 | EBI2 antag conf 86 | EBI2 ag inactive | bGal cs inactive
COc1cc(C(=O)NCC(c2cccs2)N2CCOCC2)ccc1OCc1ccc(Cl)cc1 (centres undefined)	none (no result: CCR6 antag, APJ antag, APJ ag)
Cn1nc(Oc2ncc(C(F)(F)F)cc2Cl)cc1C(F)(F)F	EBI2 antag 66.0 | EBI2 antag conf inactive | EBI2 ag inactive | bGal cs inactive
COc1ccc(NC(=O)/C(C#N)=C/c2c(C)nn(-c3ccc(F)cc3)c2Cl)cc1Cl	EBI2 antag 60 | EBI2 antag conf inactive | EBI2 ag inactive | bGal cs inactive
COc1ccc(C2=NN(C(=O)CSc3nc(=O)n4cc(C)ccc4n3)C(c3ccc(C)cc3)C2)cc1 (centres undefined)	EBI2 antag 63 | EBI2 antag conf inactive | EBI2 ag inactive | bGal cs inactive
CC(C)N(C)c1ncnc2c1ncn2[C@H]1CN(Cc2ccc(F)cc2)C[C@@H](CO)O1	EBI2 antag 67.5 (no result: CCR6 antag, APJ antag, APJ ag) | EBI2 antag conf 63.0 | EBI2 ag inactive | bGal cs inactive
Cc1ccc(F)cc1NC(=O)N1c2ccccc2NC(=O)CC1C (centres undefined)	none
